From BindingDB's records for doi:10.1021/acs.jmedchem.7b00693 (The University of Tokyo, 2017)

Target: Probable G-protein coupled receptor 34 (Mus musculus, UniProt Q9R1K6)
Assay: Agonist activity at mouse GPR34 expressed in HEK293 cells co-transfected with AP-TGFalpha/chimeric Galphaq/i1 assessed as induction of ectodomain shedding of membrane bound AP-TGFalpha after 1 hr
Outline: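 HEK293A cells transiently co-transfected with AP-TGFα, chimeric Gαq/i1 and GPR34 (human for line 1, mouse for line 3) or empty vector (mock). After 24 h, cells were suspended in HBSS with 5 mM HEPES pH 7.4 and preincubated 30 min with 10 μM (final) Ki16425. Compounds in HBSS with 0.01% fatty acid-free BSA were added for 1 h at 37 °C. AP activity in medium and on cells was read as OD405 with p-NPP after 1 h at room temperature.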

Chain of Probable G-protein coupled receptor 34 (Q9R1K6 whole entry, the tested form may be a part): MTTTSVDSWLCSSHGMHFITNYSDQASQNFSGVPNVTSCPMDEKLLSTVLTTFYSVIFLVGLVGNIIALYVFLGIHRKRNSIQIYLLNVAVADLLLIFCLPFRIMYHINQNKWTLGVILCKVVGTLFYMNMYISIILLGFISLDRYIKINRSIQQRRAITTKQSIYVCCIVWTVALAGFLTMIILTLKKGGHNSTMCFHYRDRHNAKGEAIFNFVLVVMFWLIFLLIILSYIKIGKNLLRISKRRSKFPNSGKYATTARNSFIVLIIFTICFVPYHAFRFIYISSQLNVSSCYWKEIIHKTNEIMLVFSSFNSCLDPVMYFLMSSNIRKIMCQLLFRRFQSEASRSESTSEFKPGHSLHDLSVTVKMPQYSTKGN

Row | Structure (SMILES) | EC50 [µM]
1 | CCCCCCCC/C=C\CCCCCCCC(=O)OCCCOP(=O)(O)OC[C@H](N)C(=O)O | > 3.16
2 | CC(C)(C)c1ccccc1Oc1cccc(COc2ccccc2CCC(=O)OCCCOP(=O)(O)OC[C@H](N)C(=O)O)c1 | > 3.16
3 | CCCCCCOc1cccc(COc2ccccc2CCC(=O)OCCCOP(=O)(O)OC[C@H](N)C(=O)O)c1 | > 3.16
4 | CCCCCCOCC#CCOc1ccccc1CCC(=O)OCCCOP(=O)(O)OC[C@H](N)C(=O)O | > 3.16

Further lines, results first:

Row | EC50 [µM] | Structure (SMILES)
5 | > 3.16 | N[C@@H](COP(=O)(O)OCCCOC(=O)CCc1ccccc1OCc1cccc(OCc2ccccc2)c1)C(=O)O
6 | > 3.16 | N[C@@H](COP(=O)(O)OCCCOC(=O)CCc1ccccc1OCc1cccc(-c2ccccc2)c1)C(=O)O
